# According to ChEMBL document CHEMBL5724801, “EUbOPEN Chemogenomics Library - Multiplex” (2024):
# Values joined by “and” are separate entries in the source; they are usually repeats but may differ in a detail not shown here. Equal values may be shown once.
# Tested on: HEK-293T
# Assay: Multiplex assay against HEK293T
# Assay type: toxicity, cell-based
# Conditions: human
# Method in brief: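 Imaging took place on a CQ1 microscope at 37°C and 5% CO2 once compound had been added to live cells stained at seeding with Hoechst33342, BioTracker Green Microtubule Cytoskeleton Dye, MitoTracker Red and Annexin V Alexa Fluor 680. CellPathfinder machine-learning gating classed cells as Hoechst high-intensity objects or normal cells, classed normal cells as having healthy, pyknosed or fragmented nuclei, and classed pyknosed cells as mitotic or apoptotic. Tubulin, mitochondrial-mass and membrane-permeability phenotypes are per cents of the healthy-nucleus cells.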
# [1] = 12 h, 1 µM, compound concentration 1 uM
# [2] = 12 h, 10 µM, compound concentration 10 uM
# [3] = 24 h, 1 µM, compound concentration 1 uM
# [4] = 24 h, 10 µM, compound concentration 10 uM
# [5] = 48 h, 1 µM, compound concentration 1 uM
# [6] = 48 h, 10 µM, compound concentration 10 uM
smiles,measurement,setting,value
CCn1c(-c2nonc2N)nc2c(C#CC(C)(C)O)ncc(OCC3CCCNC3)c21 (stereo not given),Population Apoptotic (%),[1],10.29% and 11.11%
same,Population Fragmented Nuclei (%),[1],2.35% and 5.52%
same,Population Hoechst High Intensity Objects (%),[1],0.29% and 0%
same,Population Membrane Permeable-Phenotype (%),[1],0%
same,Population Mitochondria Different-Phenotype (%),[1],31.65% and 45.45%
same,Population Mitotic Cells (%),[1],89.71% and 88.89%
same,Population Normal (%),[1],99.71% and 100%
same,Population Pyknosed Nuclei (%),[1],51.32% and 86.9%
same,Total Cell Count,[1],342 and 145
same,Population Apoptotic (%),[2],15.66% and 20.38%
same,Population Fragmented Nuclei (%),[2],0.98% and 2.91%
same,Population Hoechst High Intensity Objects (%),[2],1.92% and 0%
same,Population Membrane Permeable-Phenotype (%),[2],0%
same,Population Mitochondria Different-Phenotype (%),[2],33.96% and 20%
same,Population Mitotic Cells (%),[2],84.34% and 79.62%
same,Population Normal (%),[2],98.08% and 100%
same,Population Pyknosed Nuclei (%),[2],64.5% and 91.28%
same,Population Tubulin-Different-Phenotype (%),[2],48.11% and 40%
same,Total Cell Count,[2],313 and 172
same,Population Apoptotic (%),[3],27.07% and 20.59%
same,Population Fragmented Nuclei (%),[3],1.2% and 4.2%
same,Population Healthy Nuclei (%),[3],58.73% and 24.48%
same,Population Hoechst High Intensity Objects (%),[3],0.3% and 0%
same,Population Membrane Permeable-Phenotype (%),[3],1.54% and 0%
same,Population Mitochondria Different-Phenotype (%),[3],34.87% and 20%
same,Population Mitotic Cells (%),[3],72.93% and 79.41%
same,Population Normal (%),[3],99.7% and 100%
same,Population Pyknosed Nuclei (%),[3],40.06% and 71.33%
same,Total Cell Count,[3],333 and 143
same,Population Apoptotic (%),[4],43.87% and 34.93%
same,Population Fragmented Nuclei (%),[4],1.02% and 3.07%
same,Population Hoechst High Intensity Objects (%),[4],1.01% and 0%
same,Population Membrane Permeable-Phenotype (%),[4],0%
same,Population Mitochondria Different-Phenotype (%),[4],55.56% and 50%
same,Population Mitotic Cells (%),[4],56.13% and 65.07%
same,Population Normal (%),[4],98.99% and 100%
same,Population Pyknosed Nuclei (%),[4],52.9% and 89.57%
same,Population Tubulin-Different-Phenotype (%),[4],82.22% and 41.67%
same,Total Cell Count,[4],296 and 163
same,Population Apoptotic (%),[5],16.67% and 24.05%
same,Population Fragmented Nuclei (%),[5],1.43% and 3.95%
same,Population Healthy Nuclei (%),[5],81.46% and 51.41%
same,Population Hoechst High Intensity Objects (%),[5],0.32% and 0.56%
same,Population Membrane Permeable-Phenotype (%),[5],3.89% and 2.2%
same,Population Mitochondria Different-Phenotype (%),[5],59.34% and 63.74%
same,Population Mitotic Cells (%),[5],83.33% and 75.95%
same,Population Normal (%),[5],99.68% and 99.44%
same,Population Pyknosed Nuclei (%),[5],17.12% and 44.63%
same,Population Apoptotic (%),[6],73.58% and 71.96%
same,Population Fragmented Nuclei (%),[6],1.19% and 2.01%
same,Population Healthy Nuclei (%),[6],56.75% and 26.17%
same,Population Hoechst High Intensity Objects (%),[6],1.18% and 0%
same,Population Membrane Permeable-Phenotype (%),[6],2.8% and 0%
same,Population Mitochondria Different-Phenotype (%),[6],97.2% and 92.31%
same,Population Mitotic Cells (%),[6],26.42% and 28.04%
same,Population Normal (%),[6],98.82% and 100%
same,Population Pyknosed Nuclei (%),[6],42.06% and 71.81%
same,Population Tubulin-Different-Phenotype (%),[6],70.63% and 92.31%
same,Total Cell Count,[6],255 and 149
CN(C)C(=O)Cn1cc(-c2ccc(-c3cncc4ccccc34)cc2)cn1,Population Apoptotic (%),[1],52% and 40%
same,Population Fragmented Nuclei (%),[1],5% and 4%
same,Population Healthy Nuclei (%),[1],81% and 80%
same,Population Hoechst High Intensity Objects (%),[1],7% and 2%
same,Population Membrane Permeable-Phenotype (%),[1],0%
same,Population Mitochondria Different-Phenotype (%),[1],50% and 58%
same,Population Mitotic Cells (%),[1],47% and 59%
same,Population Normal (%),[1],92% and 97%
same,Population Pyknosed Nuclei (%),[1],12% and 14%
same,Population Tubulin-Different-Phenotype (%),[1],35% and 23%
same,Total Cell Count,[1],411 and 337
same,Population Apoptotic (%),[2],48% and 69%
same,Population Fragmented Nuclei (%),[2],8%
same,Population Healthy Nuclei (%),[2],73% and 76%
same,Population Membrane Permeable-Phenotype (%),[2],0%
same,Population Mitochondria Different-Phenotype (%),[2],65% and 69%
same,Population Mitotic Cells (%),[2],51% and 30%
same,Population Normal (%),[2],93% and 80%
same,Population Pyknosed Nuclei (%),[2],17% and 15%
same,Population Tubulin-Different-Phenotype (%),[2],47% and 43%
same,Total Cell Count,[2],264 and 321
same,Population Apoptotic (%),[3],47% and 40%
same,Population Fragmented Nuclei (%),[3],10% and 6%
same,Population Healthy Nuclei (%),[3],79% and 82%
same,Population Hoechst High Intensity Objects (%),[3],6% and 7%
same,Population Membrane Permeable-Phenotype (%),[3],0%
same,Population Mitochondria Different-Phenotype (%),[3],38% and 45%
same,Population Mitotic Cells (%),[3],52% and 60%
same,Population Normal (%),[3],93% and 92%
same,Population Pyknosed Nuclei (%),[3],10%
same,Population Tubulin-Different-Phenotype (%),[3],24% and 23%
same,Total Cell Count,[3],498 and 355
same,Population Apoptotic (%),[4],48% and 45%
same,Population Fragmented Nuclei (%),[4],9% and 10%
same,Population Healthy Nuclei (%),[4],75%
same,Population Hoechst High Intensity Objects (%),[4],6% and 14%
same,Population Membrane Permeable-Phenotype (%),[4],0%
same,Population Mitochondria Different-Phenotype (%),[4],65% and 53%
same,Population Mitotic Cells (%),[4],51% and 54%
same,Population Normal (%),[4],93% and 85%
same,Population Pyknosed Nuclei (%),[4],14% and 13%
same,Population Tubulin-Different-Phenotype (%),[4],44% and 30%
same,Total Cell Count,[4],283 and 362
same,Population Apoptotic (%),[5],35% and 60%
same,Population Fragmented Nuclei (%),[5],19% and 11%
same,Population Healthy Nuclei (%),[5],74% and 82%
same,Population Hoechst High Intensity Objects (%),[5],8% and 5%
same,Population Membrane Permeable-Phenotype (%),[5],1% and 0%
same,Population Mitochondria Different-Phenotype (%),[5],40% and 32%
same,Population Mitotic Cells (%),[5],64% and 39%
same,Population Normal (%),[5],91% and 94%
same,Population Pyknosed Nuclei (%),[5],6% and 5%
same,Population Tubulin-Different-Phenotype (%),[5],25% and 17%
same,Total Cell Count,[5],554 and 430
same,Population Apoptotic (%),[6],66% and 59%
same,Population Fragmented Nuclei (%),[6],23%
same,Population Healthy Nuclei (%),[6],63% and 70%
same,Population Hoechst High Intensity Objects (%),[6],11% and 8%
same,Population Membrane Permeable-Phenotype (%),[6],0%
same,Population Mitochondria Different-Phenotype (%),[6],56% and 43%
same,Population Mitotic Cells (%),[6],33% and 40%
same,Population Normal (%),[6],88% and 91%
same,Population Pyknosed Nuclei (%),[6],12% and 6%
same,Population Tubulin-Different-Phenotype (%),[6],30% and 23%
same,Total Cell Count,[6],379 and 429
O=C(NCC(=O)N1CC[C@H](N[C@H]2CC[C@@](O)(c3ccc(-c4ncccn4)cn3)CC2)C1)c1cccc(C(F)(F)F)c1 [PF-4136309],Population Apoptotic (%),[1],44% and 34%
same,Population Fragmented Nuclei (%),[1],6% and 5%
same,Population Healthy Nuclei (%),[1],80%
same,Population Hoechst High Intensity Objects (%),[1],4% and 6%
same,Population Membrane Permeable-Phenotype (%),[1],0%
same,Population Mitochondria Different-Phenotype (%),[1],41% and 56%
same,Population Mitotic Cells (%),[1],56% and 66%
same,Population Normal (%),[1],95% and 93%
same,Population Pyknosed Nuclei (%),[1],13%
same,Population Tubulin-Different-Phenotype (%),[1],32% and 15%
same,Total Cell Count,[1],393 and 389
same,Population Apoptotic (%),[2],39% and 48%
same,Population Fragmented Nuclei (%),[2],7% and 3%
same,Population Healthy Nuclei (%),[2],76% and 81%
same,Population Hoechst High Intensity Objects (%),[2],7% and 6%
same,Population Membrane Permeable-Phenotype (%),[2],0%
same,Population Mitochondria Different-Phenotype (%),[2],53% and 75%
same,Population Mitotic Cells (%),[2],60% and 51%
same,Population Normal (%),[2],92% and 93%
same,Population Pyknosed Nuclei (%),[2],15% and 14%
same,Population Tubulin-Different-Phenotype (%),[2],55% and 45%
same,Total Cell Count,[2],358 and 295
same,Population Apoptotic (%),[3],25% and 39%
same,Population Fragmented Nuclei (%),[3],10% and 8%
same,Population Healthy Nuclei (%),[3],80%
same,Population Hoechst High Intensity Objects (%),[3],2% and 5%
same,Population Membrane Permeable-Phenotype (%),[3],0%
same,Population Mitochondria Different-Phenotype (%),[3],26% and 31%
same,Population Mitotic Cells (%),[3],74% and 60%
same,Population Normal (%),[3],97% and 94%
same,Population Pyknosed Nuclei (%),[3],9% and 11%
same,Population Tubulin-Different-Phenotype (%),[3],15% and 13%
same,Total Cell Count,[3],561 and 485
same,Population Apoptotic (%),[4],35% and 57%
same,Population Fragmented Nuclei (%),[4],10% and 8%
same,Population Healthy Nuclei (%),[4],73% and 80%
same,Population Hoechst High Intensity Objects (%),[4],7% and 5%
same,Population Membrane Permeable-Phenotype (%),[4],1% and 0%
same,Population Mitochondria Different-Phenotype (%),[4],39% and 54%
same,Population Mitotic Cells (%),[4],64% and 42%
same,Population Normal (%),[4],92% and 94%
same,Population Pyknosed Nuclei (%),[4],16% and 11%
same,Population Tubulin-Different-Phenotype (%),[4],36% and 27%
same,Total Cell Count,[4],450 and 384
same,Population Apoptotic (%),[5],18% and 27%
same,Population Fragmented Nuclei (%),[5],16%
same,Population Healthy Nuclei (%),[5],78% and 77%
same,Population Hoechst High Intensity Objects (%),[5],0% and 2%
same,Population Membrane Permeable-Phenotype (%),[5],1% and 0%
same,Population Mitochondria Different-Phenotype (%),[5],14% and 16%
same,Population Mitotic Cells (%),[5],81% and 72%
same,Population Normal (%),[5],99% and 97%
same,Population Pyknosed Nuclei (%),[5],4% and 5%
same,Population Tubulin-Different-Phenotype (%),[5],9% and 11%
same,Total Cell Count,[5],1007 and 907
same,Population Apoptotic (%),[6],31% and 43%
same,Population Fragmented Nuclei (%),[6],13% and 11%
same,Population Healthy Nuclei (%),[6],75% and 79%
same,Population Hoechst High Intensity Objects (%),[6],5% and 4%
same,Population Membrane Permeable-Phenotype (%),[6],0%
same,Population Mitochondria Different-Phenotype (%),[6],34% and 46%
same,Population Mitotic Cells (%),[6],68% and 56%
same,Population Normal (%),[6],94% and 95%
same,Population Pyknosed Nuclei (%),[6],11% and 8%
same,Population Tubulin-Different-Phenotype (%),[6],23% and 30%
same,Total Cell Count,[6],636 and 468
